HIV Env fusion: inhibitors of HIV Env-mediated cell fusion; HeLa-JRFL Env/CEM21 cell fusion, luciferase; inhibition, % at 12.3 µM; hit rate 1.1% among 360,000; AID 651610;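 active = mean replicate inhibition score of at least 50 and every replicate individually at or above 50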;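 also: 0% = plate neutral controls and 100% = maraviroc near 300 nM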
FN deposit inh: fibronectin deposition inhibition. AID 743247. AH1F fibroblasts, Alexa488-fibronectin deposition fluorescence, overnight. inhibition, % at 12.6 µM. hit rate 0.086% among 350,000;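 active = mean inhibition across replicates of 30% or more, regardless of how many single replicates reach that level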;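 also: positive control wells lacked labelled fibronectin entirely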
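Measured by – fluorescence 485/525 nm · System – AH1F fibroblast monolayer, labelled fibronectin deposition · Amount – 10000 cells per well · Buffer or medium – serum-reduced DMEM (2% serum) · Doses – single dose, pinned · Also added – fluorescent fibronectin at 24 nM final · Schedule – 1 h cell attachment, overnight exposure to compound and label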
rRNA inh HTS: inhibits bacterial ribosomal RNA function over humanized ribosomes; E. coli WT GFP vs humanized-ribosome RFP mutants, fluorescence, 24 h; stronger effect = lower value; DMSO median 0, no signal -100; GFP signal change (wild-type ribosome), % (no concentration beside the values); hit rate 1.6% among 350,000;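 active = significant combined selectivity score with lowered wild-type GFP, culture density cut under 30%, mutant RFP and density less affected; inactive = any of these conditions unmet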
Vif inh: inhibitors of HIV Vif; HEK293T cells, Vif self-association by quenched fluorescence, imaging, 24 h; inhibition, % at 7.49 µM; hit rate 0.35% among 340,000; in the data active = inhibition above about 50%, passing the limit was not always enough
miR122 inh: inhibitors of miR-122 in Huh7 cells; activation (reporter increase), % at 12.5 µM; hit rate 0.3% among 340,000; Huh7 miR-122 Renilla luciferase sensor, 48 h; neutral wells = 0, positive control = 100;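 active = mean replicate activation score at least 90 and every replicate individually at or above 90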;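 also: higher luciferase means less miR-122 activity so hits act as miR-122 inhibitors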
S100A4 inh HTS: inhibitors of human S100A4 binding to myosin IIA peptide. S100A4/TAMRA-MyoIIA peptide fluorescence polarization. inhibition, % at 10.7 µM. hit rate 0.14% among 360,000;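 active = mean inhibition of at least 70% across replicates, with every replicate also reaching that level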
Target sequence (P26447 whole entry, looked up): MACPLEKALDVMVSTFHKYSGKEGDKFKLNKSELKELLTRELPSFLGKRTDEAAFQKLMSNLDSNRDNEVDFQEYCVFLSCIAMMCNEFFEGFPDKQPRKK
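assay system = human S100A4 monomer with TAMRA-labelled myosin IIA peptide | also added = labelled myosin peptide probe, 5 nM | incubation = 5 min between mix addition and reading | control set = DMSO and TFP controls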
Starred values were filed as active, the others as inactive; u = inconclusive; x = no result shown; [ ] = dose if it differs, or a comment. Hits are enriched below; roughly 2.6% of the tested compounds scored in any of these assays.

SMILES	HIV Env fusion	FN deposit inh	rRNA inh HTS	Vif inh	miR122 inh	S100A4 inh HTS
Cc1noc(C)c1CSCC(=O)Nc1nc(-c2ccc(F)c(F)c2)cs1	61*	x	-21	-13	x	-1
COc1ccc(CC(=O)NCC(=O)N/N=C/c2c[nH]c3ccccc23)cc1	9	12	-37*	9	-7	-2
CCN1[C@@H]2c3ccc(/C=C/c4ccccc4)c(=O)n3C[C@@H]2[C@@H](CO)[C@@H]1C(=O)N(C)C	x	x	-1	x	5[16.7 µM]	-1
O=C(COc1ccc(Br)cc1)N1CCc2ccccc2C1	-3	-2	-26*	0	x	6
C[C@@H]1CCCCO[C@@H](CN(C)S(=O)(=O)c2ccc(Cl)cc2)[C@H](C)CN([C@H](C)CO)C(=O)c2cc(NC(=O)Cc3ccccc3)ccc2O1	-10[16.7 µM]	x	11	x	-12[16.7 µM]	-2
O=C(Nc1ccccc1)N1CCCCN2[C@H](CO)[C@H](c3ccc(C#Cc4ccccn4)cc3)[C@H]2C1	x	x	-3	x	-28[16.7 µM]	91*
O=C(Nc1csc([N+](=O)[O-])c1)Nc1c(Cl)cccc1Cl	18	0	-32*	u	-2	1
C[C@@H]1CN([C@@H](C)CO)C(=O)c2cc(NC(=O)CCCN(C)C)ccc2O[C@@H](C)CCCCO[C@H]1CN(C)Cc1ccncc1	-8[16.7 µM]	11	3	x	-6[16.7 µM]	3
Cc1ccc(-c2ccc3c(c2)O[C@H](CN(C)Cc2ccncc2)[C@@H](C)CN([C@@H](C)CO)S3(=O)=O)cc1	91*[16.7 µM]	6	-19	x	-1[16.7 µM]	4
CCCCCCCCN1C(=O)[C@@H](CC(=O)NCc2ccc(OC)c(OC)c2)C[C@@]2(C(=O)OC)C1=C[C@H](C(C)(C)C)O[C@@H]2C	70*	2	8	x	x	-4
C[C@@H]1CN([C@H](C)CO)C(=O)Cc2cc(NC(=O)Cn3cnnn3)ccc2O[C@H]1CN(C)S(=O)(=O)c1ccc(F)cc1	-6[16.7 µM]	x	1	x	1[16.7 µM]	-3
O=C(NNC(=S)NC1CCCCC1)c1ccc2c(c1)OCO2	-15	-3	2	-4	106*	4
COc1ccccc1CNC(=O)C[C@H]1C[C@@H]2c3cc(NS(=O)(=O)c4ccc(F)cc4)ccc3O[C@@H]2[C@H](CO)O1	94*[16.7 µM]	x	-7	x	1[16.7 µM]	-8
COc1ccc(C2=Nn3c(nnc3-c3ccccc3OC)SC2)cc1OC1CCOC1 (stereo unspecified)	-242	-18	-14	8	131*	0
CO[C@H]1CN(C)C(=O)c2cc(NS(C)(=O)=O)ccc2OC[C@H](C)N(CC2CC2)C[C@H]1C	x	6	3	x	x	-4
COC(=O)[C@]12C[C@H](CC(=O)NCCc3ccccc3OC)C(=O)N(CCC3=CCCCC3)C1=C[C@H](C(C)(C)C)O[C@@H]2C	61*	8	12	x	x	5
COc1ccc(C2=NOC(C(=O)NO)C2)cc1OC1CCCC1 (stereo unspecified)	-9[16.7 µM]	x	x	x	x	37
O=C(O)c1cc(C2CC2)nn1-c1ccccc1	-28	-21	-6	31	2	-8
O=S(=O)(c1cccc(-c2csc(-c3ccccc3)n2)c1)N1CCOCC1	4	0	x	-24	11	x
CC1=CCC(C(=O)O)C(C(=O)Nc2cccnc2)C1 (stereo unspecified)	-6	x	13	51*	x	4
CC(C)Oc1cccc(C(=O)C2CCCN(Cc3cnn(C(C)C)c3)C2)c1 (stereo unspecified)	8	5	12	-1	x	0
Cc1cc(NCc2ccccn2)n2ncc(-c3ccccc3)c2n1	-112	13	-38*	0	-20	1
NNC(=O)c1csc(CS(=O)(=O)c2ccc(Cl)cc2)n1	16	-9	9	20	-4	-2
CO[C@@H]1CN(C)C(=O)c2ccc(NS(=O)(=O)CC(F)(F)F)cc2OC[C@@H](C)N(Cc2ccccn2)C[C@H]1C	-1[16.7 µM]	0	6	x	x	57
C[C@@H]1CN([C@H](C)CO)C(=O)c2cc(NC(=O)C3CCCCC3)ccc2O[C@@H](C)CCCCO[C@@H]1CN(C)C(=O)NC1CCCCC1	-9[16.7 µM]	x	0	x	13[16.7 µM]	9
CNc1nc(Cl)nc2c1ncn2-c1ccccc1	-35	9	6	8	-8	-2
C[C@@H]1CN([C@H](C)CO)C(=O)c2cc(NC(=O)Nc3cccc4ccccc34)ccc2O[C@@H](C)CCCCO[C@@H]1CN(C)S(=O)(=O)c1cccs1	20[16.7 µM]	x	-4	x	7[16.7 µM]	x
